Data published in the array DNA melting data of Ke et al. (doi:10.1101/2024.01.08.574731).

Columns and labels:
[1] = melting temperature; fluorescence melt of hairpins on a sequencing array, two-state fit, raised by 9.35 °C to match UV melts; conditions: sodium 0.088 M
In short: (§1)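 Cy3 fluorescence of library hairpins on a sequenced MiSeq flow cell, with annealed Cy3 and quencher oligos, was imaged in 50 mM Na-HEPES pH 8.0, 25 mM NaCl in 2.5 °C steps up to 60 °C. Signals were normalised to pre-quench Cy3 and to control variants. Melting temperature and folding enthalpy came from bootstrapped two-state fits, inverse-variance combined over four replicates. Fitted temperatures were raised by 9.35 °C to match UV melts.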

[2] = folding enthalpy; higher = less favourable; fluorescence melt of hairpins on a sequencing array, two-state fit; conditions: sodium 0.088 M
In short: as §1

Sequence	Tm [1]	folding enthalpy [2]
GCGAATTCTCGC ((((....))))	47.9 °C	-19.6 kcal/mol
GCGAATTTCGC ((((...))))	48.8 °C	-24.8 kcal/mol
GCGACAAATCGC ((((....))))	43.6 °C	-16.5 kcal/mol
GCGACAATTCGC ((((....))))	44.8 °C	-17.2 kcal/mol
GCGACACGAAAGTGACGC (((.(((....))).)))	68.5 °C	-38.7 kcal/mol
GCGACAGATCGC ((((....))))	47.9 °C	-20.7 kcal/mol
GCGACAGGAAACCATCGC ((((..(....)..))))	35.8 °C	-17 kcal/mol
GCGACAGGAAACTGTCAC (.(((((....))))).)	43.8 °C	-16.6 kcal/mol
GCGACATATCGC ((((....))))	49.9 °C	-23.4 kcal/mol
GCGACCATCGC ((((...))))	46.4 °C	-17.6 kcal/mol
GCGACCATTCGC ((((....))))	47.4 °C	-24.4 kcal/mol
GCGACCCGTCGC ((((....))))	60.7 °C	-40.1 kcal/mol
GCGACCCTTCGC ((((....))))	51.1 °C	-26.3 kcal/mol
GCGACCGAAAGGTGCCGC ((((((....)))..)))	50.4 °C	-15.6 kcal/mol
GCGACCGAAAGGTTTCGC ((((((....)))..)))	49 °C	-24.1 kcal/mol
GCGACCGGTCGC ((((....))))	62 °C	-55.6 kcal/mol
GCGACCTGTCGC ((((....))))	68.3 °C	-26.5 kcal/mol
GCGACCTTCGC ((((...))))	48.2 °C	-25.4 kcal/mol
GCGACGAATCGC ((((....))))	49.6 °C	-13.1 kcal/mol
GCGACGCGAAAGCATGGC ((.(.((....)).).))	40.4 °C	-9.76 kcal/mol
GCGACGCGAAAGCCTAGC ((.(.((....)).).))	43.5 °C	-18.9 kcal/mol
GCGACGCGAAAGCGCAGC ((..(((....)))..))	58.9 °C	-15.5 kcal/mol
GCGACGCGAAAGCTTCGC ((((.((....)).))))	65.2 °C	-45.6 kcal/mol
GCGACGGTCGC ((((...))))	48.7 °C	-28.4 kcal/mol
GCGACGTCGAAAGACCGC (((..(((....))))))	50.6 °C	-25.4 kcal/mol

Sequence	Tm [1]	folding enthalpy [2]
GCGACTAATCGC ((((....))))	47.2 °C	-24.2 kcal/mol
GCGACTAGTCGC ((((....))))	65.2 °C	-28.9 kcal/mol
GCGACTATCGC ((((...))))	46.6 °C	-16.8 kcal/mol
GCGACTATTCGC ((((....))))	47.4 °C	-19.3 kcal/mol
GCGACTGCGAAAGCACGC (((..(((....))))))	48.8 °C	-15.3 kcal/mol
GCGACTGGAAACAGCCGC (((.(((....))).)))	56.2 °C	-51.9 kcal/mol
GCGACTTATCGC ((((....))))	48.8 °C	-24.1 kcal/mol
GCGAGACATCGC ((((....))))	55.1 °C	-8 kcal/mol
GCGAGACGAAAGTCACGC (((.(((....))).)))	68.5 °C	-31.5 kcal/mol
GCGAGACGAAAGTCCGC (((.(((....))))))	67.2 °C	-29.3 kcal/mol
GCGAGACTTCGC ((((....))))	56.6 °C	-10.4 kcal/mol
GCGAGAGCTCGC ((((....))))	52.5 °C	-12.8 kcal/mol
GCGAGAGGAAACTTTCGC ((((.((....)).))))	48.8 °C	-33.8 kcal/mol
GCGAGAGGTCGC ((((....))))	50.9 °C	-8.36 kcal/mol
GCGAGCAGTCGC ((((....))))	52.6 °C	-26.2 kcal/mol
GCGAGCCGAAAGGCCCGC (((.(((....))).)))	67.8 °C	-26.1 kcal/mol
GCGAGCGAAAGCTGCCGC ((((((....)))..)))	53.5 °C	-13.1 kcal/mol
GCGAGCGGTCGC ((((....))))	52 °C	-22.4 kcal/mol
GCGAGGACTCGC ((((....))))	56.1 °C	-31.9 kcal/mol
GCGAGGATCGC ((((...))))	59.4 °C	-23.7 kcal/mol
GCGAGGCATCGC ((((....))))	57.4 °C	-26.3 kcal/mol
GCGAGGCGAAAGCGGCGC (((..((....))..)))	66.8 °C	-38.1 kcal/mol
GCGAGGGATCGC ((((....))))	52.1 °C	-16.6 kcal/mol
GCGAGGTCGAAAGACCGC (((..(((....))))))	54.3 °C	-9.59 kcal/mol
